In the array DNA melting data of Ke et al. (doi:10.1101/2024.01.08.574731):

Key:
[1] = folding enthalpy; higher = less favourable; fluorescence melt of hairpins on a sequencing array, two-state fit; details: sodium 0.088 M
In short: (§1)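 Cy3 signals were normalised both to pre-quench Cy3 and to control constructs. They came from library hairpins carrying annealed Cy3 and quencher oligos on a sequenced MiSeq flow cell, imaged in 50 mM Na-HEPES pH 8.0, 25 mM NaCl, in 2.5 °C steps up to 60 °C. Bootstrapped two-state fits gave melting temperature and folding enthalpy, and four replicates were combined by inverse variance. Fitted temperatures were then raised by 9.35 °C to match UV melts.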

[2] = melting temperature; fluorescence melt of hairpins on a sequencing array, two-state fit, raised by 9.35 °C to match UV melts; details: sodium 0.088 M
In short: as §1

Q: What does the source list for GCGAGGGGAAACCCCCAC (.(.(((....))).).)?
A: folding enthalpy [1]: -10.9 kcal/mol; Tm [2]: 28.6 °C

Q: With GCGAGGGGAAACCCTCAC (.(((((....))))).) as the sequence, how does the folding enthalpy [1] read?
A: -13.7 kcal/mol

Q: And the Tm [2]?
A: 45.2 °C

Q: With GCGAGGGGAAACTCTCGC (((((.(....).))))) as the sequence, how does the folding enthalpy [1] read?
A: -40.3 kcal/mol

Q: And the Tm [2]?
A: 58 °C

Q: Which folding enthalpy [1] does the source give for GCGAGTCCGAAAGGACGC (((..(((....)))))) here?
A: -9.26 kcal/mol

Q: And the Tm [2]?
A: 53 °C

Q: What does the source list for GCGAGTCGAAAGACCGC (((.(((....))))))?
A: folding enthalpy [1]: -35.1 kcal/mol; Tm [2]: 66.8 °C

Q: For GCGAGTCTCGC ((((...)))), which folding enthalpy [1] is on record?
A: -19.8 kcal/mol

Q: And the Tm [2]?
A: 50.1 °C

Q: With GCGAGTGATCGC ((((....)))) as the sequence, how does the folding enthalpy [1] read?
A: -21.9 kcal/mol

Q: And the Tm [2]?
A: 54.3 °C

Q: Which results are given for GCGAGTGGAAACACCCGC (((.(((....))).)))?
A: folding enthalpy [1]: -26.4 kcal/mol; Tm [2]: 51.9 °C

Q: For GCGAGTGGAAACACTTGC ((.((((....)))).)), which folding enthalpy [1] is on record?
A: -39.2 kcal/mol

Q: What about the Tm [2] of the same sequence?
A: 53.6 °C

Q: With GCGAGTTCGAAAGAACGC (((..(((....)))))) as the sequence, how does the folding enthalpy [1] read?
A: -11.8 kcal/mol

Q: And the Tm [2]?
A: 49.5 °C

Q: What does the source list for GCGATAAGTCGC ((((....))))?
A: folding enthalpy [1]: -18.9 kcal/mol; Tm [2]: 49.8 °C

Q: Which results are given for GCGATACGTCGC ((((....))))?
A: folding enthalpy [1]: -30.6 kcal/mol; Tm [2]: 54.4 °C

Q: Which folding enthalpy [1] does the source give for GCGATACTTCGC ((((....)))) here?
A: -25.9 kcal/mol

Q: What about the Tm [2] of the same sequence?
A: 52.7 °C

Q: Which folding enthalpy [1] does the source give for GCGATAGATCGC ((((....)))) here?
A: -21.7 kcal/mol

Q: What about the Tm [2] of the same sequence?
A: 49.7 °C

Q: What does the source list for GCGATAGCTCGC ((((....))))?
A: folding enthalpy [1]: -9.76 kcal/mol; Tm [2]: 65.8 °C

Q: Which results are given for GCGATCATCGC ((((...))))?
A: folding enthalpy [1]: -19.5 kcal/mol; Tm [2]: 49.6 °C

Q: With GCGATCGAAAGATCCCGC ((((((....)))..))) as the sequence, how does the folding enthalpy [1] read?
A: -17.7 kcal/mol

Q: And the Tm [2]?
A: 37.1 °C

Q: With GCGATCGAAAGATCCGC ((((((....))).))) as the sequence, how does the folding enthalpy [1] read?
A: -28.8 kcal/mol

Q: And the Tm [2]?
A: 52 °C

Q: For GCGATCGAAAGATCTCGC ((((((....)))..))), which folding enthalpy [1] is on record?
A: -20.2 kcal/mol

Q: And the Tm [2]?
A: 44.1 °C

Q: With GCGATCGAAAGATGACGC ((((((....)))..))) as the sequence, how does the folding enthalpy [1] read?
A: -28.3 kcal/mol

Q: And the Tm [2]?
A: 44.1 °C

Q: Which results are given for GCGATCGAAAGATGCCGC ((((((....)))..)))?
A: folding enthalpy [1]: -17 kcal/mol; Tm [2]: 39.6 °C

Q: Which results are given for GCGATCGAAAGATGGCGC ((((((....)))..)))?
A: folding enthalpy [1]: -34.8 kcal/mol; Tm [2]: 53.2 °C

Q: Which folding enthalpy [1] does the source give for GCGATCGGAAACGATCAC (.(((((....))))).) here?
A: -14.7 kcal/mol

Q: What about the Tm [2] of the same sequence?
A: 46.5 °C

Q: Which results are given for GCGATCGGAAACGGTCGC ((((.((....)).))))?
A: folding enthalpy [1]: -39.1 kcal/mol; Tm [2]: 66.8 °C

Q: Which results are given for GCGATCTCGAAAGAGCGC (((..(((....))))))?
A: folding enthalpy [1]: -33.1 kcal/mol; Tm [2]: 56.3 °C

Q: For GCGATCTTCGC ((((...)))), which folding enthalpy [1] is on record?
A: -19.4 kcal/mol

Q: And the Tm [2]?
A: 51.9 °C

Q: For GCGATGACGAAAGTCCGC (((..(((....)))))), which folding enthalpy [1] is on record?
A: -20 kcal/mol

Q: What about the Tm [2] of the same sequence?
A: 52 °C

Q: Which results are given for GCGATGACTCGC ((((....))))?
A: folding enthalpy [1]: -21.7 kcal/mol; Tm [2]: 47.2 °C

Q: Which folding enthalpy [1] does the source give for GCGATGCATCGC ((((....)))) here?
A: -32.1 kcal/mol

Q: And the Tm [2]?
A: 59.6 °C

Q: What does the source list for GCGATGCGAAAGCAAAGC ((..(((....)))..))?
A: folding enthalpy [1]: -32.9 kcal/mol; Tm [2]: 61 °C

Q: For GCGATGCGAAAGCACGC (((.(((....)))))), which folding enthalpy [1] is on record?
A: -23.4 kcal/mol

Q: And the Tm [2]?
A: 68.4 °C

Q: For GCGATGCGAAAGCACGGC ((..(((....)))..)), which folding enthalpy [1] is on record?
A: -16.5 kcal/mol

Q: What about the Tm [2] of the same sequence?
A: 51.2 °C

Q: For GCGATGCGAAAGCATGGC ((.((((....)))).)), which folding enthalpy [1] is on record?
A: -21.2 kcal/mol

Q: What about the Tm [2] of the same sequence?
A: 64.6 °C

Q: With GCGATGCGAAAGCCACGC (((..((....))..))) as the sequence, how does the folding enthalpy [1] read?
A: -21.1 kcal/mol

Q: And the Tm [2]?
A: 52.1 °C

Q: With GCGATGCGAAAGCCTCGC ((((.((....)).)))) as the sequence, how does the folding enthalpy [1] read?
A: -40.3 kcal/mol

Q: What about the Tm [2] of the same sequence?
A: 64.6 °C

Q: Which results are given for GCGATGCGAAAGCCTGGC ((.(.((....)).).))?
A: folding enthalpy [1]: -11.5 kcal/mol; Tm [2]: 29.1 °C

Q: With GCGATGCGAAAGCTGCGC (((..((....))..))) as the sequence, how does the folding enthalpy [1] read?
A: -22.7 kcal/mol

Q: What about the Tm [2] of the same sequence?
A: 64.2 °C

Q: With GCGATGCGAAAGCTTAGC ((.(.((....)).).)) as the sequence, how does the folding enthalpy [1] read?
A: -23.6 kcal/mol

Q: What about the Tm [2] of the same sequence?
A: 56.9 °C

Q: For GCGATGCGAAAGCTTTGC ((.(.((....)).).)), which folding enthalpy [1] is on record?
A: -21.2 kcal/mol

Q: And the Tm [2]?
A: 46.3 °C

Q: Which folding enthalpy [1] does the source give for GCGATGGCTCGC ((((....)))) here?
A: -19.2 kcal/mol

Q: What about the Tm [2] of the same sequence?
A: 47.8 °C

Q: With GCGATTCGAAAGAAACGC (((.(((....))).))) as the sequence, how does the folding enthalpy [1] read?
A: -47.3 kcal/mol

Q: And the Tm [2]?
A: 55.7 °C

Q: For GCGATTCGAAAGAAGCGC (((.(((....))).))), which folding enthalpy [1] is on record?
A: -39.7 kcal/mol

Q: And the Tm [2]?
A: 68.7 °C

Q: What does the source list for GCGATTCTTCGC ((((....))))?
A: folding enthalpy [1]: -26.1 kcal/mol; Tm [2]: 53.5 °C

Q: What does the source list for GCGATTTCTCGC ((((....))))?
A: folding enthalpy [1]: -24.4 kcal/mol; Tm [2]: 49.5 °C

Q: Which folding enthalpy [1] does the source give for GCGATTTTCGC ((((...)))) here?
A: -22 kcal/mol

Q: What about the Tm [2] of the same sequence?
A: 52.3 °C

Q: With GCGCAACCGAAAGGTCGC (((..(((....)))))) as the sequence, how does the folding enthalpy [1] read?
A: -23.9 kcal/mol

Q: What about the Tm [2] of the same sequence?
A: 55 °C
